ChEMBL document CHEMBL1155561, “A new 2D-TLC bioautography method for the discovery of novel antifungal agents To control plant pathogens” (2000)
Active and inactive are the calls of the source. The rule behind the calls is not given here.

These compounds were tested on Colletotrichum fragariae (assay: Antifungal activity against Colletotrichum fragariae assessed as zone of inhibition).
Assay type: functional
Outline: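 Direct 1D-TLC bioautography on glass-backed Si gel plates (activated 1 h at 100 °C). Standards were applied at […] from 5 µM ethanolic solutions (1 × 10-5 µmol/spot) and developed in 1:1 EtOAc/hexanes. Plates were sprayed three times with conidia (ca. 3 × 10^5/mL) in PDB with 0.1% agar and 0.1% Tween-80, then incubated at 24 °C with a 12 h photoperiod. Inhibition zones were measured after 4 days.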

SMILES	Activity	inhibition zone (IZ)
c1ccc2[nH]c(-c3cscn3)nc2c1	inactive	–
Nc1c(Cl)cc([N+](=O)[O-])cc1Cl [ALLISAN]	–	80 mm2
O=CNC(N1CCN(C(NC=O)C(Cl)(Cl)Cl)CC1)C(Cl)(Cl)Cl (stereo not given)	inactive	–
C=CC1(C)OC(=O)N(c2cc(Cl)cc(Cl)c2)C1=O (stereo not given) [VINCLOZOLIN]	–	48 mm2
CO/C=C(/C(=O)OC)c1ccccc1Oc1cc(Oc2ccccc2C#N)ncn1 [AZOXYSTROBIN]	–	80 mm2
COC(=O)NC(=S)Nc1ccccc1NC(=S)NC(=O)OC [THIOPHANATE METHYL]	–	24 mm2
CC(C)Oc1cccc(NC(=O)c2ccccc2C(F)(F)F)c1	inactive	–
O=[N+]([O-])c1c(Cl)c(Cl)c(Cl)c(Cl)c1Cl [PENTACHLORONITROBENZENE]	–	5 mm2
COC(=O)Nc1nc2ccccc2[nH]1 [CARBENDAZIM]	–	24 mm2
CC(=O)O.CCCCCCCCCCCCNC(=N)N [DODINE]	–	20 mm2
